# eIF2B yeast act: GCN4-lacZ reporter reduction in eIF2B-epsilon mutant yeast, primary screen, S. cerevisiae, eIF2B-epsilon R284H, Beta-Glo luminescence. 27,000 tested, 0.91% active. inhibition, % at 25 µM (by protocol);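 active = mutant luminescence inhibited past about 50% while wild type luminescence and mutant growth stay under set limits, limit read from the data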
#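 Material: yeast eIF2B-epsilon R284H mutant carrying GCN4–beta-galactosidase fusion. Medium: YPD yeast growth medium. Incubation: 16 h growth with compound at 30 °C, 90 min Beta-Glo step. Signal: Beta-Glo luminescence plus absorbance at 595 nm. Evaluation: % inhibition of reporter signal and growth versus controls. Doses: 25 µM single dose.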
# Active calls of the source: *. Shown is part of a subset that was picked to be rich in hits.
SMILES,eIF2B yeast act
CSc1nc(-c2ccccc2O)nc(-c2ccccc2O)n1,6
Cc1cc(C)n(-c2ccc(C(=O)NC3=NCCS3)cc2)n1,23
Cc1ccc(OC(C)C(=O)Nc2ccc(S(=O)(=O)Nc3cc(C)on3)cc2)cc1 (configuration not stated),13
COc1ccc(S(=O)(=O)CCC(=O)N2CC(=O)N(CCc3ccccc3)C(=O)C2)cc1,25
O=C(CN(CC1CCCO1)C(=O)CCC(=O)Nc1ccccn1)NCc1ccccc1 (configuration not stated),-9
CCOc1ccc(NC(=O)CC2CC(C)(C)OC2=O)cc1 (configuration not stated),6
O=C(COc1ccc(-c2ccccc2)cc1)N1CCN(S(=O)(=O)Cc2ccccc2)CC1,14
CCN(CCCn1c(SCC#N)nc2ccccc2c1=O)c1ccccc1,22
Brc1cnc(N2CCOCC2)nc1N1CCCCC1,30
Cc1csc2nc(CNC(=O)c3ccco3)cn12,-16
N#Cc1nc(-c2cccs2)oc1NCc1ccc2c(c1)OCO2,12
NC(=O)CCn1nc(-c2ccc(Cl)cc2)c2ccccc2c1=O,-28
CNC(=O)CCn1nc(-c2ccccc2)c2ccccc2c1=O,59*
COc1ccc(-c2cc(O)cc(O)c2)cc1,11
COc1ccc(C2=CC(c3sccc3C)n3nnnc3N2)cc1 (configuration not stated),56*
CCOC(=O)c1nnn(-c2nc(N3CCCC3)nc(N3CCCC3)n2)c1-c1ccccc1,-16
COc1ccccc1NC(=O)c1cc2ccccc2o/c1=N\O,64*
COc1ccc(Nc2nc(N3CCCCC3)nc3ccccc23)c(OC)c1,6
Cc1cc2c(c(=O)n1CCCn1ccnc1)C(c1ccco1)C(C#N)=C(N)O2 (configuration not stated),-22
COc1ccccc1NC(=O)CSc1nc(O)cc(=O)n1C,53*
O=C1CCCCCN1CP(=O)(O)CN1CCOCC1,13
Cc1cc2nncn2c(Cc2ccccc2)n1,27
CCOC(=O)c1sc(=S)n(-c2ccccc2OC)c1N,29
CC(C)C(NC(=O)c1ccccc1)C(=O)NC1=NCCS1 (configuration not stated),52*
Oc1ccc(N2CCN(C(c3ccccn3)c3nnnn3C3CCCC3)CC2)cc1 (configuration not stated),17
SMILES,eIF2B yeast act
O=C1CNC(=O)N1Cc1ccc(Br)cc1,51*
O=C(Nc1ccccc1C(=O)NCCN1CCOCC1)c1ccco1,-4
O=C1CCC([N+](=O)[O-])C(c2ccc(Cl)cc2Cl)N1 (configuration not stated),17
Cc1ccc(C)c(N(CC(N)=O)S(C)(=O)=O)c1,-2
O=c1cc(CSc2ccc(S(=O)(=O)N3CCCCC3)cn2)nc2sccn12,21
COc1ccc2[nH]c(=O)c(CN(Cc3nnnn3Cc3ccccc3)CC3CCCO3)cc2c1 (configuration not stated),-7
Cc1cccc(N(CC(=O)NCCC2=CCCCC2)S(C)(=O)=O)c1C,8
c1ccc2c(CCNc3ncnc4nc[nH]c34)cccc2c1,35
Cc1cc(C)c(C(N)=O)c(NCCc2ccccc2)n1,-14
CN(Cc1ccccc1)C(=O)CN(c1ccc(F)cc1)S(=O)(=O)c1ccc2c(c1)OCCO2,-29
Cc1ccc(C(=O)Nc2c(-c3cccs3)c(=O)c3ccccc3n2C)cc1,19
C=CCOC(=O)C1=C(C)Nc2nnnn2C1c1ccc(OC)cc1OC (configuration not stated),14
COc1ccc(C(=S)N2CCNCC2)cc1,18
O=C(C1CCCN(Cc2ccccc2)C1)N1CCCCC1 (configuration not stated),12
Cc1cc2ncc(C(=O)Nc3ccccc3)c(C)n2n1,52*
CC(C)C1Oc2ccccc2N(CC(=O)N(Cc2ccccn2)CC2CCCO2)C1=O (configuration not stated),59*
Cc1c(C(N)=O)sc2nc(-c3ccccc3)cn12,17
CCOCC(=O)Nc1ccc(F)c(F)c1,12
CSCCC(NC(=O)c1ccccc1)C(=O)NCc1ccco1 (configuration not stated),17
Oc1c(CN2CCOCC2)cc(-c2ccccc2)cc1CN1CCOCC1,6
Cc1c(O)c(CN2CCCC2)cc2c1oc(=O)c1ccccc12,58*
COC(=O)c1cccc(NC(=O)c2ccc(S(=O)(=O)N3CCN(C)CC3)cc2)c1,59*
O=C(Nc1nnc(CC(=O)N2CCCC2)s1)c1cnccn1,21
CSCC[C@H](NC(=O)CCNC(C)=O)c1nc2ccccc2[nH]1,11
Cc1nc(NC(=O)CN(C)S(=O)(=O)c2ccc(Br)cc2)sc1C,15
CC(=O)c1cccc(NC(=O)COc2ccccc2)c1,12
Brc1ccc(CN2CCSCC2)cc1,11
Cc1ccc(-n2c(N)c(C(N)=O)sc2=S)c(C)c1,-13
Oc1cc(Cc2ccccc2)cnc1CN1CCCCC1,56*
COc1cc(C2Nc3ccc4ncccc4c3C3=C2C(=O)CCC3)ccc1O (configuration not stated),-20

# High-throughput results deposited in PubChem BioAssay by PCMD.
